Measurements taken from ChEMBL document CHEMBL1177847, “Combating oxidative stress in epilepsy: design, synthesis, quantum chemical studies and anticonvulsant evaluation of 1-(substituted benzylidene/ethylidene)-4-(naphthalen-1-yl)semicarbazides” (Eur J Med Chem, 2010).
Calls of active or inactive are those of the source. The calls are words filed in the database; no cut-off is given here.

What was measured:
Mus musculus [1] = test: Neurotoxicity in ip dosed Swiss albino mouse assessed as minimum dose required to cause impair in motor coordination after 0.5 hrs by rotarod test; type: toxicity, organism-based; settings: in vivo
How it was run: (§1)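 Rotarod motor-impairment test in male Swiss albino mice dosed i.p. at 30, 100 or 300 mg/kg in 5% gum acacia/water. Mice that fell off the rotating rod within 30 s during pretraining were excluded. The dose at which animals fell off was recorded at 0.5 and 4 h.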

Mus musculus [2] = test: Anticonvulsant activity against maximal electroshock-induced seizures in ip dosed Swiss albino mouse assessed as minimum effective dose after 0.5 hrs; type: functional; settings: read-out: MED
How it was run: (§2)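 Male Swiss albino mice (18–25 g) received the compound suspended in 5% gum acacia/water, i.p. at 30, 100 and 300 mg/kg (one to four animals per dose). Maximal electroshock was applied at 0.5 and 4 h. Protection meant abolition of the hind limb tonic extensor component. The lowest dose protecting half or more of the mice was recorded.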

Mus musculus [3] = test: Toxicity in subcutaneous pentylenetetrazole-induced Swiss albino mouse assessed as death at 30 to 300 mg/kg, ip after 0.5 hrs; type: organism-based; parameters: dose 30-300 mg/kg
How it was run: (§3)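 Male Swiss albino mice (18–25 g) given compound suspended in 5% gum acacia/water, i.p. at 30, 100 or 300 mg/kg, one to four animals per dose. PTZ at 85 mg/kg was injected 30 min after compound. Animals were examined 0.5 and 4 h after administration, and death following tonic extension was noted. The maximum dose was 300 mg/kg.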

Mus musculus [4] = test: Anticonvulsant activity against subcutaneous pentylenetetrazole-induced seizures in Swiss albino mouse at 300 mg/kg, ip after 4 hrs; type: functional, organism-based; parameters: dose 300 mg/kg
How it was run: (§4)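 Male Swiss albino mice (18–25 g) were dosed i.p. with the compound in 5% gum acacia/water at 30, 100 or 300 mg/kg. Thirty minutes later they received PTZ 85 mg/kg (CD97) and were watched for seizures over 4 h. Readings at 0.5 and 4 h gave the lowest dose active in half or more of the animals. Myoclonic jerks were noted separately.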

Mus musculus [5] = test: Anticonvulsant activity against maximal electroshock-induced seizures in Swiss albino mouse at 300 mg/kg, ip after 4 hrs; type: functional, organism-based; parameters: dose 300 mg/kg; how it was run: as §2
Mus musculus [6] = test: Neurotoxicity in ip dosed Swiss albino mouse assessed as impair in motor coordination at 300 mg/kg, ip after 4 hrs by rotarod test; type: toxicity, organism-based; parameters: dose 300 mg/kg, route intraperitoneal; settings: in vivo; how it was run: as §1
Mus musculus [7] = test: Anticonvulsant activity against maximal electroshock-induced seizures in Swiss albino mouse at 300 mg/kg, ip after 0.5 hrs; type: functional, organism-based; parameters: dose 300 mg/kg; how it was run: as §2
Mus musculus [8] = test: Anticonvulsant activity against subcutaneous pentylenetetrazole-induced seizures in ip dosed Swiss albino mouse assessed as minimum effective dose after 0.5 hrs; type: functional; settings: read-out: MED; how it was run: as §4
Mus musculus [9] = test: Anticonvulsant activity against maximal electroshock-induced seizures in ip dosed Swiss albino mouse assessed as minimum effective dose after 4 hrs; type: functional; settings: read-out: MED; how it was run: as §2
Rattus norvegicus = test: Anticonvulsant activity against subcutaneous pentylenetetrazole-induced seizures in Wistar albino rat at 50 mg/kg, ip after 2 hrs; type: functional
Mus musculus [10] = test: Restoration of GSH level in subcutaneous pentylenetetrazole treated Swiss albino mouse brain assessed per gram of tissue at 100 mg/kg, ip after 4 hrs; type: functional; settings: route intraperitoneal
How it was run: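 Brains were taken from PTZ-treated mice 4 h after 100 mg/kg i.p. dosing. Tissue was deproteinized with an equal volume of 10% TCA for 2 h at 4 °C and centrifuged at 2000 g for 15 min. The supernatant was mixed with 0.4 M Tris (pH 8.9) containing 0.02 M EDTA, and 0.01 M DTNB was added before spectrophotometric reading. n = 6.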

Mus musculus [11] = test: Restoration of SOD activity in subcutaneous pentylenetetrazole treated Swiss albino mouse brain assessed per mg of protein at 100 mg/kg, ip after 4 hrs; type: functional; settings: route intraperitoneal
How it was run: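 The ethanol phase of an ethanol/chloroform (5:3) extract of brain supernatant was used, from PTZ-treated mice 4 h after 100 mg/kg i.p. Superoxide was generated by xanthine–xanthine oxidase at pH 10.2 with NBT, 20 min at 25 °C. The reaction was stopped with CuCl2 and read at 560 nm. One unit gives 50% inhibition of NBT reduction; results are expressed as U/mg protein. n = 6.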

Mus musculus [12] = test: Anticonvulsant activity against subcutaneous pentylenetetrazole-induced seizures in ip dosed Swiss albino mouse assessed as minimum effective dose after 4 hrs; type: functional; settings: read-out: MED; how it was run: as §4
Mus musculus [13] = test: Neurotoxicity in ip dosed Swiss albino mouse assessed as impair in motor coordination at 300 mg/kg, ip after 0.5 hrs by rotarod test; type: toxicity, organism-based; parameters: dose 300 mg/kg, route intraperitoneal; settings: in vivo; how it was run: as §1
Mus musculus [14] = test: Reduction of lipid peroxidation in subcutaneous pentylenetetrazole treated Swiss albino mouse brain assessed reduction of malondialdehyde level per mg of protein at 100 mg/kg, ip after 4 hrs by TBARS assay; type: functional; settings: route intraperitoneal
How it was run: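 PTZ-treated mice were dosed at 100 mg/kg i.p. and decapitated 4 h after the last injection. Brains were homogenized in four volumes of ice-cold 50 mM Tris-HCl, pH 7.4, and spun at 3000 × g for 15 min. TBARS in the supernatant was read at 532 nm in the upper organic layer and expressed as nmol MDA/mg protein. n = 6, mean ± S.E.M.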

Mus musculus [15] = test: Restoration of GSH peroxidase activity in subcutaneous pentylenetetrazole treated Swiss albino mouse brain assessed per mg of protein at 100 mg/kg, ip after 4 hrs; type: functional; settings: route intraperitoneal
How it was run: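 Brain homogenate came from PTZ-treated mice 4 h after 100 mg/kg i.p. dosing, using the 10500 × g supernatant. Samples were equilibrated 5 min at 25 °C, started with H2O2, and A340 was followed for 5 min. n = 6.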

Mus musculus [16] = test: Neurotoxicity in ip dosed Swiss albino mouse assessed as minimum dose required to cause impair in motor coordination after 4 hrs by rotarod test; type: toxicity, organism-based; settings: in vivo; how it was run: as §1
Mus musculus [17] = test: Toxicity in subcutaneous pentylenetetrazole-induced Swiss albino mouse assessed as myoclonic jerks at 100 mg/kg, ip after 0.5 hrs; type: organism-based; parameters: dose 100 mg/kg; how it was run: as §4
Mus musculus [18] = test: Anticonvulsant activity against subcutaneous pentylenetetrazole-induced seizures in Swiss albino mouse at 300 mg/kg, ip after 0.5 hrs; type: functional, organism-based; parameters: dose 300 mg/kg; how it was run: as §4
Mus musculus [19] = test: Toxicity in subcutaneous pentylenetetrazole-induced Swiss albino mouse assessed as death at 30 to 300 mg/kg, ip after 4 hrs; type: organism-based; parameters: dose 30-300 mg/kg; how it was run: as §3

## COc1ccc(/C=N/NC(=O)Nc2cccc3ccccc23)cc1
Mus musculus [1]
  Activity: 300 mg/kg
Mus musculus [2]
  minimal effective dose: 300 mg/kg
Mus musculus [3]
  Activity: Toxic
Mus musculus [4]
  Activity: inactive
Mus musculus [5]
  Activity: inactive
Mus musculus [6]
  Activity: Non-toxic

## COc1cccc(/C=N/NC(=O)Nc2cccc3ccccc23)c1
Mus musculus [7]
  Activity: inactive
Mus musculus [1]
  Activity: 100 mg/kg
Mus musculus [8]
  minimal effective dose: 100 mg/kg
Mus musculus [4]
  Activity: inactive
Mus musculus [6]
  Activity: Non-toxic
Mus musculus [9]
  minimal effective dose: 300 mg/kg

## COc1ccc(/C=N/NC(=O)Nc2cccc3ccccc23)cc1OC
Rattus norvegicus
  Activity: inactive
Mus musculus [8]
  minimal effective dose: 100 mg/kg
Mus musculus [2]
  minimal effective dose: 100 mg/kg
Mus musculus [10]
  Activity: 18.51 µg
Mus musculus [11]
  Activity: 1.45 U
Mus musculus [12]
  minimal effective dose: 300 mg/kg
Mus musculus [13]
  Activity: Non-toxic
Mus musculus [14]
  Activity: 2.53 nmol
Mus musculus [6]
  Activity: Non-toxic
Mus musculus [15]
  Activity: 1.62 U
Mus musculus [9]
  minimal effective dose: 100 mg/kg

## O=C(N/N=C/c1ccccc1[N+](=O)[O-])Nc1cccc2ccccc12
Mus musculus [7]
  Activity: inactive
Mus musculus [1]
  Activity: 300 mg/kg
Mus musculus [8]
  minimal effective dose: 300 mg/kg
Mus musculus [4]
  Activity: inactive
Mus musculus [6]
  Activity: Non-toxic
Mus musculus [9]
  minimal effective dose: 300 mg/kg

## O=C(N/N=C/c1ccc(Cl)cc1)Nc1cccc2ccccc12
Mus musculus [7]
  Activity: inactive
Mus musculus [1]
  Activity: 300 mg/kg
Mus musculus [8]
  minimal effective dose: 300 mg/kg
Mus musculus [4]
  Activity: inactive
Mus musculus [6]
  Activity: Non-toxic
Mus musculus [9]
  minimal effective dose: 300 mg/kg

## O=C(N/N=C/c1ccc([N+](=O)[O-])cc1)Nc1cccc2ccccc12
Mus musculus [2]
  minimal effective dose: 300 mg/kg
Mus musculus [10]
  Activity: 16.76 µg
Mus musculus [11]
  Activity: 1.73 U
Mus musculus [12]
  minimal effective dose: 300 mg/kg
Mus musculus [13]
  Activity: Non-toxic
Mus musculus [14]
  Activity: 3.39 nmol
Mus musculus [16]
  Activity: 300 mg/kg
Mus musculus [15]
  Activity: 1.47 U
Mus musculus [17]
  Activity: Toxic
Mus musculus [9]
  minimal effective dose: 300 mg/kg

## CCC1(C)CC(=O)NC1=O (stereo unspecified) [ETHOSUXIMIDE]
Mus musculus [7]
  Activity: inactive
Mus musculus [8]
  minimal effective dose: 300 mg/kg
Mus musculus [4]
  Activity: inactive
Mus musculus [5]
  Activity: inactive
Mus musculus [13]
  Activity: Non-toxic
Mus musculus [6]
  Activity: Non-toxic

## NC(=O)N1c2ccccc2C=Cc2ccccc21 [CARBAMAZEPINE]
Mus musculus [1]
  Activity: 100 mg/kg
Mus musculus [8]
  minimal effective dose: 100 mg/kg
Mus musculus [2]
  minimal effective dose: 30 mg/kg
Mus musculus [12]
  minimal effective dose: 300 mg/kg
Mus musculus [16]
  Activity: 300 mg/kg
Mus musculus [9]
  minimal effective dose: 100 mg/kg

## C/C(=N\NC(=O)Nc1cccc2ccccc12)c1ccccc1
Mus musculus [1]
  Activity: 100 mg/kg
Mus musculus [18]
  Activity: inactive
Mus musculus [2]
  minimal effective dose: 300 mg/kg
Mus musculus [4]
  Activity: inactive
Mus musculus [5]
  Activity: inactive
Mus musculus [6]
  Activity: Non-toxic

## C/C(=N\NC(=O)Nc1cccc2ccccc12)c1ccc(C)cc1
Mus musculus [7]
  Activity: inactive
Mus musculus [1]
  Activity: 300 mg/kg
Mus musculus [8]
  minimal effective dose: 300 mg/kg
Mus musculus [4]
  Activity: inactive
Mus musculus [5]
  Activity: inactive
Mus musculus [16]
  Activity: 300 mg/kg

## O=C(N/N=C/c1ccccc1O)Nc1cccc2ccccc12
Mus musculus [7]
  Activity: inactive
Mus musculus [1]
  Activity: 300 mg/kg
Mus musculus [8]
  minimal effective dose: 300 mg/kg
Mus musculus [5]
  Activity: inactive
Mus musculus [16]
  Activity: 300 mg/kg
Mus musculus [19]
  Activity: Toxic

## O=C(N/N=C/c1ccc(Br)cc1)Nc1cccc2ccccc12
Mus musculus [1]
  Activity: 300 mg/kg
Mus musculus [8]
  minimal effective dose: 300 mg/kg
Mus musculus [2]
  minimal effective dose: 300 mg/kg
Mus musculus [4]
  Activity: inactive
Mus musculus [16]
  Activity: 300 mg/kg
Mus musculus [9]
  minimal effective dose: 300 mg/kg
